Experimental data reported in ChEMBL document CHEMBL1151195, “New isoprenylated flavones, artochamins A--E, and cytotoxic principles from Artocarpus chama” (2004).
≈ marks a conversion by molar mass, not a printed value.

Tests used:
A549 = assay: Cytotoxicity against human A549 cells; assay type: functional; details: read-out: ED50 (the source's name)
How it was run: (§1)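 Growth inhibition in cultured human tumor cell lines. Compound stocks were made in DMSO and held at -70 °C, then diluted into culture medium to a final DMSO level of ≤1% (v/v).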

MCF7 = assay: Cytotoxicity against human MCF7 cells; assay type: functional; details: read-out: ED50 (the source's name); how it was run: as §1
1A9 = assay: Cytotoxicity against human 1A9 cells; assay type: functional; details: read-out: ED50 (the source's name); how it was run: as §1
HCT-8 = assay: Cytotoxicity against human HCT8 cells; assay type: functional; details: read-out: ED50 (the source's name); how it was run: as §1
CAKI-1 = assay: Cytotoxicity against human Caki1 cells; assay type: functional; details: read-out: ED50 (the source's name); how it was run: as §1
SK-MEL-2 = assay: Cytotoxicity against human SK-MEL-2 cells; assay type: functional; details: read-out: ED50 (the source's name); how it was run: as §1
[1] = Cytotoxicity against human U87MG cells; assay type: functional, U-87MG ATCC; details: U-87 MG, read-out: ED50 (the source's name); how it was run: as §1
PC-3 = assay: Cytotoxicity against human PC3 cells; assay type: functional; details: read-out: ED50 (the source's name); how it was run: as §1
MDA-MB-231 = assay: Cytotoxicity against human MDA-MB-231 cells; assay type: functional; details: read-out: ED50 (the source's name); how it was run: as §1
KB = assay: Cytotoxicity against human KB cells; assay type: functional; details: read-out: ED50 (the source's name); how it was run: as §1
[2] = Cytotoxicity against human KBVIN cells; assay type: functional; details: read-out: ED50 (the source's name); how it was run: as §1

Compound: CC1(C)C=Cc2c(cc(O)c3c(=O)cc(-c4ccc(O)c(O)c4)oc23)O1 [ARTOCHAMIN C]
- EC50 (A549): 3 µg/mL (≈ 8.51 µM)
- EC50 (MCF7): 2.2 µg/mL (≈ 6.24 µM)
- EC50 (1A9): 2 µg/mL (≈ 5.68 µM)
- EC50 (HCT-8): 2.3 µg/mL (≈ 6.53 µM)
- EC50 (CAKI-1): 5.3 µg/mL (≈ 15 µM)
- EC50 (SK-MEL-2): 2.3 µg/mL (≈ 6.53 µM)
- EC50 [1]: 7.2 µg/mL (≈ 20.4 µM)
- EC50 (PC-3): 4.2 µg/mL (≈ 11.9 µM)
- EC50 (MDA-MB-231): 6.2 µg/mL (≈ 17.6 µM)
- EC50 (KB): 3.4 µg/mL (≈ 9.65 µM)
- EC50 [2]: 3.4 µg/mL (≈ 9.65 µM)

Compound: COc1cc2oc(-c3ccc(O)cc3O)c(CC=C(C)C)c(=O)c2c(O)c1/C=C/C(C)C [ARTOCARPIN]
- EC50 (A549): 3.3 µg/mL (≈ 7.56 µM)
- EC50 (MCF7): 3.3 µg/mL (≈ 7.56 µM)
- EC50 (1A9): 3.4 µg/mL (≈ 7.79 µM)
- EC50 (HCT-8): 3.8 µg/mL (≈ 8.71 µM)
- EC50 (CAKI-1): 4.9 µg/mL (≈ 11.2 µM)
- EC50 (SK-MEL-2): 5.4 µg/mL (≈ 12.4 µM)
- EC50 [1]: 3.7 µg/mL (≈ 8.48 µM)
- EC50 (PC-3): 4.1 µg/mL (≈ 9.39 µM)
- EC50 (MDA-MB-231): 3.8 µg/mL (≈ 8.71 µM)
- EC50 (KB): 3.2 µg/mL (≈ 7.33 µM)
- EC50 [2]: 3.6 µg/mL (≈ 8.25 µM)

Compound: CC(C)=CCc1c(-c2cc(O)c(O)cc2O)oc2c3c(cc(O)c2c1=O)OC(C)(C)C=C3 [ARTONIN E]
- EC50 (A549): 8.5 µg/mL (≈ 19.5 µM)
- EC50 (MCF7): 2.2 µg/mL (≈ 5.04 µM)
- EC50 (1A9): < 1.25 µg/mL
- EC50 (HCT-8): 3.3 µg/mL (≈ 7.56 µM)
- EC50 (CAKI-1): 9.7 µg/mL (≈ 22.2 µM)
- EC50 (SK-MEL-2): 4.3 µg/mL (≈ 9.85 µM)
- EC50 [1]: 6.4 µg/mL (≈ 14.7 µM)
- EC50 (PC-3): 6.9 µg/mL (≈ 15.8 µM)
- EC50 (MDA-MB-231): 3 µg/mL (≈ 6.87 µM)
- EC50 (KB): 6.5 µg/mL (≈ 14.9 µM)
- EC50 [2]: > 10 µg/mL

Compound: COc1ccc2c(c1)OC(C=C(C)C)c1c-2oc2cc(O)c(/C=C/C(C)C)c(O)c2c1=O (centres undefined) [CYCLOARTOCARPIN A]
- EC50 (A549): 6.6 µg/mL (≈ 15.2 µM)
- EC50 (MCF7): 6 µg/mL (≈ 13.8 µM)

Compound: CC(C)=CCc1c2c(c(O)c3c(=O)c4c(oc13)-c1c(O)cc(O)c3c1C(C4)C(C)(C)O3)C=CC(C)(C)O2 (centres undefined) [ARTONIN A]
- EC50 (A549): 6.1 µg/mL (≈ 12.1 µM)
- EC50 (MCF7): 6.7 µg/mL (≈ 13.3 µM)

Compound: CC1(C)C=Cc2c(cc(O)c3c(=O)c4c(oc23)-c2c(O)cc(O)c3c2C(C4)C(C)(C)O3)O1 (centres undefined) [CYCLOARTOBILOXANTHONE]
- EC50 (A549): 7.2 µg/mL (≈ 16.6 µM)
- EC50 (MCF7): 7.7 µg/mL (≈ 17.7 µM)
